Assay results published in ChEMBL document CHEMBL1127386, “Nitrogen-in-the-ring pyranoses and furanoses: structural basis of inhibition of mammalian glycosidases” (J Med Chem, 1994).

How the values were obtained:
[1] = biological target: Lysosomal alpha-glucosidase (Rattus norvegicus, UniProt Q6P7A9); assay: Concentration that causes 50% inhibition of mammalian alpha-glucosidase (lysosomal) was determined in rat liver; NI is less than 50 % inhibition at 1000 uM
Beta-galactosidase [2] = biological target: T1, Beta-galactosidase (Rattus norvegicus, UniProt D3ZUM4); assay: Concentration that causes 50% inhibition of mammalian lysosomal beta-galactosidase was determined in rat liver; NI is less than 50 % inhibition at 1000 uM
T1 sequence (D3ZUM4 whole entry): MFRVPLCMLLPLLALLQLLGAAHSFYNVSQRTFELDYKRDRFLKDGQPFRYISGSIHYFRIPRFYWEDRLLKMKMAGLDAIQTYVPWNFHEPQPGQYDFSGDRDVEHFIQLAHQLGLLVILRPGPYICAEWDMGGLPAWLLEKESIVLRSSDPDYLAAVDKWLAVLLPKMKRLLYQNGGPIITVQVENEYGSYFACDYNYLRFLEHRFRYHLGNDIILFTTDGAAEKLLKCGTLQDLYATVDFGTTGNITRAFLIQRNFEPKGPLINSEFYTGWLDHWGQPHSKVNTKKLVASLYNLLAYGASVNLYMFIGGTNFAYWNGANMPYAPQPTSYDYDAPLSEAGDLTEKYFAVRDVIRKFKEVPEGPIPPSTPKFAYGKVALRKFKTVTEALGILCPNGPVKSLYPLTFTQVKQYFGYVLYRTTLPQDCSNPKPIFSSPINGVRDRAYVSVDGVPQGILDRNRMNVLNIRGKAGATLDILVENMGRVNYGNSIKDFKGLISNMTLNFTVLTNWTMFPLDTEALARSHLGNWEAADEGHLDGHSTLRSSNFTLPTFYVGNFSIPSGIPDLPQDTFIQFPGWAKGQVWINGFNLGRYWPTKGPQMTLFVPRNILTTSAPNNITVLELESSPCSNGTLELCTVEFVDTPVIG

[3] = Concentration that causes 50% inhibition of mammalian alpha-glucosidase (endoplasmic reticulum glucosidase II) was determined in rat liver; NI is less than 50 % inhibition at 1000 uM
Beta-galactosidase [4] = biological target: T1, Beta-galactosidase; assay: Concentration that causes 50% inhibition of mammalian epididymal beta-galactosidase was determined in rat epididymis NI is less than 50 % inhibition at 1000 uM; type: tissue-based
Beta-galactosidase [5] = biological target: T1, Beta-galactosidase; assay: Concentration that causes 50% inhibition of mammalian lactase beta-galactosidase was determined in rat intestine; NI is less than 50 % inhibition at 1000 uM
Beta-galactosidase [6] = biological target: T2, Beta-galactosidase (Bos taurus, UniProt Q58D55); assay: Concentration that causes 50% inhibition of mammalian lysosomal beta-galactosidase was determined in bovine liver; NI is less than 50 % inhibition at 1000 uM
T2 sequence (Q58D55 whole entry): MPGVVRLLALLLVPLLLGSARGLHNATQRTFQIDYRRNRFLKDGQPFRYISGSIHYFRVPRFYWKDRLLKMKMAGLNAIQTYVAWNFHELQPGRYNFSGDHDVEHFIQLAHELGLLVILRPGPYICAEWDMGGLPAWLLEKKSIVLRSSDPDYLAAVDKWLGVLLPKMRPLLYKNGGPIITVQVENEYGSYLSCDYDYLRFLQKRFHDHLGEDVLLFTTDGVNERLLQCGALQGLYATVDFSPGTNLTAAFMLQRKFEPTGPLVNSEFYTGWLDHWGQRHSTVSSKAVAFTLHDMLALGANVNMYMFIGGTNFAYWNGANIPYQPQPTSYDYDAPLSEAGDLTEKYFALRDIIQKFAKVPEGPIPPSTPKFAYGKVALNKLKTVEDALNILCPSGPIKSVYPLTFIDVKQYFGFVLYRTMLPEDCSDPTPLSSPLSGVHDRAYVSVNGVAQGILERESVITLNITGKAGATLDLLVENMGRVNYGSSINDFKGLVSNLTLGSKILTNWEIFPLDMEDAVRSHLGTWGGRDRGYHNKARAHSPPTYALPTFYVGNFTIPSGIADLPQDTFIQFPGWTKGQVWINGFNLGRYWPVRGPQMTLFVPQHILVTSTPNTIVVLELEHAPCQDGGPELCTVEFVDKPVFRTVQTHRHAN

Beta-galactosidase [7] = biological target: T2, Beta-galactosidase; assay: Concentration that causes 50% inhibition of mammalian cytosolic beta-galactosidase was determined in bovine liver; NI is less than 50 % inhibition at 1000 uM
Trehalase [8] = biological target: T3, Trehalase (Rattus norvegicus, UniProt O70282); assay: Concentration that causes 50% inhibition of mammalian trehalase was determined in rat intestine; NI is less than 50 % inhibition at 1000 uM
T3 sequence (O70282 whole entry): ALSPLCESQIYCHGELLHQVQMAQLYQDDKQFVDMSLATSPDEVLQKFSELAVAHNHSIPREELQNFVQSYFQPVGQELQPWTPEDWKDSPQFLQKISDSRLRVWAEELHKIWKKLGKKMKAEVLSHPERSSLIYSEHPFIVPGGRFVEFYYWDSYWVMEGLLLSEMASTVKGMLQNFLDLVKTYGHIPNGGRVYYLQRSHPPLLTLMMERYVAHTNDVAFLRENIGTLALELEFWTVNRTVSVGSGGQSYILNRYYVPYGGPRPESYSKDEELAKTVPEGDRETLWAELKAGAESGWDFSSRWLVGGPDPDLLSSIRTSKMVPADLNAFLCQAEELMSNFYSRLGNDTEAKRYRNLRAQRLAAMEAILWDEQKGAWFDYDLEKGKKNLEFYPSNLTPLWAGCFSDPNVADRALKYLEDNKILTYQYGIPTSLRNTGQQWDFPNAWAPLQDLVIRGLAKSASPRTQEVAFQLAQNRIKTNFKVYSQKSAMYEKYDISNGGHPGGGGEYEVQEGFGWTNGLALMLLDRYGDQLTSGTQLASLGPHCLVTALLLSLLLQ

Trehalase [9] = biological target: T3, Trehalase; assay: Concentration that causes 50% inhibition of mammalian trehalase was determined in rat intestine; NI is less than 50 % inhibition at 1000 micro M
Beta-galactosidase [10] = biological target: T1, Beta-galactosidase; assay: Concentration that causes 50% inhibition of mammalian epididymal beta-galactosidase was determined in rat epididymis; NI is less than 50 % inhibition at 1000 uM; type: tissue-based
[11] = biological target: Lactase/phlorizin hydrolase (Rattus norvegicus, UniProt Q02401); assay: Tested for competitive inhibition of rat intestinal lactase
Lactase/phlorizin hydrolase, sequence (Q02401 868-1928 limits assumed): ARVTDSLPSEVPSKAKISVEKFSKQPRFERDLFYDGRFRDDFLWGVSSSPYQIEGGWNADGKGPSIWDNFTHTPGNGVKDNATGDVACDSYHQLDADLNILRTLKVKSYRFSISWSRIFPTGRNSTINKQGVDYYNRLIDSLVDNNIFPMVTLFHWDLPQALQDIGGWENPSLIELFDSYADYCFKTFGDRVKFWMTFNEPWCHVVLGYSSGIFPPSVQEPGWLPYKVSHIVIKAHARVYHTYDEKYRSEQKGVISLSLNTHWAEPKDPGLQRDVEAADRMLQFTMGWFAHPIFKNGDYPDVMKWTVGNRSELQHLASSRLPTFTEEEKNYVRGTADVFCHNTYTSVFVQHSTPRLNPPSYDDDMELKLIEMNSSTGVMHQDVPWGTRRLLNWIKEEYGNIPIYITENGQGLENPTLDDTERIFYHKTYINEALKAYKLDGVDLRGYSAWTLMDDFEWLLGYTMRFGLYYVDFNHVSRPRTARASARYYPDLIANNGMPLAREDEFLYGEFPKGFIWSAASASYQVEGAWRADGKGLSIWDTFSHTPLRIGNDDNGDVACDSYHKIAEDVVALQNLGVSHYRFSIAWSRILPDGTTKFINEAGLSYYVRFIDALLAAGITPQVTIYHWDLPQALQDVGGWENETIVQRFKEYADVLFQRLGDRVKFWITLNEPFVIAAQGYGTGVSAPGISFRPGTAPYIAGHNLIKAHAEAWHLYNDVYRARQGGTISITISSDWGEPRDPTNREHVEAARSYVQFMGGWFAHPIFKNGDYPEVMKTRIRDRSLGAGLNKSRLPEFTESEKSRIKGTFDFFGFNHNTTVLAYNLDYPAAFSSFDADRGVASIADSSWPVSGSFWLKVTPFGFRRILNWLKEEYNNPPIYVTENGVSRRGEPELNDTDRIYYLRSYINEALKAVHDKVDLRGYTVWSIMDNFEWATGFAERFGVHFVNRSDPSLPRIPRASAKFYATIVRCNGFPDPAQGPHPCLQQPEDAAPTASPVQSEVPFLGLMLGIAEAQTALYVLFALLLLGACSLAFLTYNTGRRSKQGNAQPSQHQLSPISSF
Procedure, shortened: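 Brush border membranes from rat small intestine, assayed at pH 5.8 with lactose as substrate. Released D-glucose was measured colorimetrically by the D-glucose oxidase–peroxidase method. Ki and inhibition mode were determined.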

[12] = Concentration that causes 50% inhibition of mammalian alpha-glucosidase (endoplasmic reticulum glucosidase II) was determined in rat liver NI is less than 50 % inhibition at 1000 uM; type: tissue-based
Alpha-glucosidase [13] = biological target: T4, Alpha-glucosidase (Bos taurus, UniProt Q9MYM4); assay: Inhibition of mammalian alpha-glucosidase (lysosomal) was determined in bovine liver; NI is less than 50 % inhibition at 1000 uM
T4 sequence (Q9MYM4 whole entry): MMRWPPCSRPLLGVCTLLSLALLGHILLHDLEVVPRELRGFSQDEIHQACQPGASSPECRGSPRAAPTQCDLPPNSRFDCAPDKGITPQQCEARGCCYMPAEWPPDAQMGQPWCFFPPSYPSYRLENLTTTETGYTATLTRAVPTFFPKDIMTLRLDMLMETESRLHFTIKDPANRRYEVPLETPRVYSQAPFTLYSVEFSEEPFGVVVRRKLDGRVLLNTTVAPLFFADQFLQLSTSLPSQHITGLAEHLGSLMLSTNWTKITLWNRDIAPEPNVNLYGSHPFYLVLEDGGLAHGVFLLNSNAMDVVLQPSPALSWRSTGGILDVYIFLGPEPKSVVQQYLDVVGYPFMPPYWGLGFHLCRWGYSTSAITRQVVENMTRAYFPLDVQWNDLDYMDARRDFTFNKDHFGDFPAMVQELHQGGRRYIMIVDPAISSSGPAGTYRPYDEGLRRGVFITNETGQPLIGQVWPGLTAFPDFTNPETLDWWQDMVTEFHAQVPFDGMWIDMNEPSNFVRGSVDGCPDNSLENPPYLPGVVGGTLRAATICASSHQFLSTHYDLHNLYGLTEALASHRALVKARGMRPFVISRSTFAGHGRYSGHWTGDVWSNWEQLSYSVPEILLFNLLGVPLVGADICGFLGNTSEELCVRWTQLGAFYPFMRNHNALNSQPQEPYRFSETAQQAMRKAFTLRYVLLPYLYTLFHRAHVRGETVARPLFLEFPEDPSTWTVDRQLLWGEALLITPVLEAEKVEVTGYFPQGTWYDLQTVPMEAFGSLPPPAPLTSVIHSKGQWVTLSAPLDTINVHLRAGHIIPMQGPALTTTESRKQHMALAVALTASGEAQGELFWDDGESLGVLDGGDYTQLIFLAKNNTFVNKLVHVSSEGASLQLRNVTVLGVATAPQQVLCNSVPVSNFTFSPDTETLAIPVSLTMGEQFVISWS

Beta-galactosidase [14] = biological target: T1, Beta-galactosidase; assay: Concentration that causes 50% inhibition of mammalian lysosomal beta-galactosidase was determined in rat liverNI is less than 50 % inhibition at 1000 uM
Beta-galactosidase [15] = biological target: T2, Beta-galactosidase; assay: Concentration that causes 50% inhibition of mammalian cytosolic beta-galactosidase was determined in bovine liver NI is less than 50 % inhibition at 1000 uM; type: tissue-based
Trehalase [16] = biological target: T3, Trehalase; assay: Concentration that causes 50% inhibition of mammalian trehalase was determined in rat intestine
Beta-galactosidase [17] = biological target: T2, Beta-galactosidase; assay: Concentration that causes 50% inhibition of mammalian lysosomal beta-galactosidase was determined in bovine liver NI is less than 50 % inhibition at 1000 uM; type: tissue-based
Beta-galactosidase [18] = biological target: T1, Beta-galactosidase; assay: Concentration that causes 50% inhibition of mammalian beta-galactosidase was determined in rat intestine; NI is less than 50 % inhibition at 1000 uM
Beta-galactosidase [19] = biological target: T1, Beta-galactosidase; assay: Concentration that causes 50% inhibition of mammalian beta-galactosidase was determined in rat epididymis; NI is less than 50 % inhibition at 1000 uM; type: tissue-based
Alpha-glucosidase [20] = biological target: T4, Alpha-glucosidase; assay: Inhibition of mammalian alpha-glucosidase (lysosomal) was determined in bovine liver; type: tissue-based
[21] = Concentration that causes 50% inhibition of mammalian alpha-glucosidase (endoplasmic reticulum glucosidase II) was determined in rat liver; type: tissue-based

Lysosomal alpha-glucosidase, sequence (Q6P7A9 whole entry): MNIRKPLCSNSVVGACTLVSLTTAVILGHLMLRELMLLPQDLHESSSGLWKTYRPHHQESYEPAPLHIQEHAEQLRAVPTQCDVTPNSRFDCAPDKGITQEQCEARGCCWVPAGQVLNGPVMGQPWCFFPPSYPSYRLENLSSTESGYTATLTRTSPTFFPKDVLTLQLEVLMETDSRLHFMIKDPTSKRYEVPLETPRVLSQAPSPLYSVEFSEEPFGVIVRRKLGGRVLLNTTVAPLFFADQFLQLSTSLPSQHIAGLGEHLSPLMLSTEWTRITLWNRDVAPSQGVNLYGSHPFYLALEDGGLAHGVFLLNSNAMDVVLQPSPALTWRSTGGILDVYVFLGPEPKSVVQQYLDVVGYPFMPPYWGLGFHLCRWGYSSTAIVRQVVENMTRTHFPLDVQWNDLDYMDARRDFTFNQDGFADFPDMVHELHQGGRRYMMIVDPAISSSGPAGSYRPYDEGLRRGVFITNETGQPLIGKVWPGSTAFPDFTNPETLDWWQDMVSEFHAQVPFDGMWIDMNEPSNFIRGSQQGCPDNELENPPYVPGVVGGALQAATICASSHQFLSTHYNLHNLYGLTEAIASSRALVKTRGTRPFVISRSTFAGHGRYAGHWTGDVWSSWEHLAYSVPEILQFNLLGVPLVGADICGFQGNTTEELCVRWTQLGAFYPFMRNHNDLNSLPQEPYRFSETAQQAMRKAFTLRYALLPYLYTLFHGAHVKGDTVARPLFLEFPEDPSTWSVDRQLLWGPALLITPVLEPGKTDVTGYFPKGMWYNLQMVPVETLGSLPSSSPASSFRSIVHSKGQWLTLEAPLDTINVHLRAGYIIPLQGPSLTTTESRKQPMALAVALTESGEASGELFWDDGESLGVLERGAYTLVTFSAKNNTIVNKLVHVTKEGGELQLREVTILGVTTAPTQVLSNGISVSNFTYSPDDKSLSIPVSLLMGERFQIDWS

Row | IC50 [1] | IC50 (Beta-galactosidase [2]) | IC50 [3] | IC50 (Beta-galactosidase [6]) | IC50 (Trehalase [8]) | IC50 (Beta-galactosidase [10]) | Structure (SMILES) | further results
1 | No inhibition | No inhibition | No inhibition | No inhibition | No inhibition |  | OC[C@H]1NCC[C@@H](O)[C@H]1O | IC50 (Beta-galactosidase [4]): No inhibition; IC50 (Beta-galactosidase [5]): No inhibition; IC50 (Beta-galactosidase [7]): No inhibition
2 | No inhibition | No inhibition |  | No inhibition |  | No inhibition | OC[C@H]1NCC[C@H](O)[C@@H]1O | IC50 (Trehalase [9]): No inhibition; Ki [11]: 1.9 µM; IC50 [12]: No inhibition; IC50 (Alpha-glucosidase [13]): No inhibition
3 |  |  |  |  |  |  | OC[C@H]1NC[C@H](O)[C@@H](O)[C@@H]1O (stereo in doubt; 1) [DUVOGLUSTAT] | IC50 (Beta-galactosidase [14]): No inhibition; IC50 (Beta-galactosidase [15]): No inhibition; IC50 (Beta-galactosidase [4]): No inhibition; IC50 (Trehalase [16]): 42 µM; IC50 (Beta-galactosidase [17]): No inhibition
4 |  | No inhibition | No inhibition | No inhibition |  | No inhibition | OC[C@H]1N[C@H](CO)[C@@H](O)[C@@H]1O | 
5 | No inhibition | No inhibition | No inhibition | No inhibition | No inhibition | No inhibition | OC[C@H]1NC[C@H](O)[C@@H](O)[C@@H]1O [DUVOGLUSTAT] | IC50 (Alpha-glucosidase [13]): No inhibition
6 |  |  |  |  |  |  | OC[C@H]1NC[C@H](O)[C@@H](O)[C@@H]1O (stereo in doubt; 2) [DUVOGLUSTAT] | IC50 (Beta-galactosidase [18]): No inhibition; IC50 (Beta-galactosidase [19]): No inhibition; IC50 [12]: No inhibition
7 | No inhibition | No inhibition |  | No inhibition | No inhibition | No inhibition | OC[C@H]1NCC[C@@H](O)[C@@H]1O [FAGOMINE] | IC50 (Alpha-glucosidase [20]): 520 µM; IC50 [21]: 840 µM
8 |  |  |  |  |  |  | OC[C@H]1NC[C@H](O)[C@@H](O)[C@@H]1O (stereo in doubt; 4) [DUVOGLUSTAT] | IC50 (Beta-galactosidase [7]): No inhibition
